Data taken from ChEMBL document CHEMBL4825676, “Design and biological evaluation of cinnamic and phenylpropionic amide derivatives as novel dual inhibitors of HIV-1 protease and reverse transcriptase” (Eur J Med Chem, 2021).

How the values were obtained:
[1] = test system: Human immunodeficiency virus 1; assay: Antiviral activity against HIV1 NL4-3 Env-deficient VSV-G pseudotyped virus infected in human SUP-T1 cells assessed as inhibition of late stage viral production when host cells were infected with compound pretreated viral particles at 10 uM measured after 48 hrs by luciferase assay relative to control; format: functional; conditions: Human immunodeficiency virus 1, NL4-3, SUP-T1
How it was run: (§1)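 Late-stage assay: VSV-G pseudotyped HIV-1 was made by co-transfecting 293T cells with pNL4-3-E⁻R⁻ (or DRV-resistant variants) plus pHCMV-G. Inhibitors in DMSO were added to the medium 5 h post-transfection. After 48 h at 37 °C, supernatant virus infected SupT1 cells for 48 h, and luciferase was read in the newly infected cells. Quintuplicate; inhibition at one fixed concentration and EC50.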

[2] = test system: Human immunodeficiency virus 1; assay: Antiviral activity against HIV1 NL4-3 VSV-G pseudotyped virus infected in human SUP-T1 cells assessed as inhibition of early stage viral production at 10 uM measured after 48 hrs by luciferase assay relative to control; format: functional; conditions: Human immunodeficiency virus 1, NL4-3, SUP-T1
How it was run: (§2)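 Early-stage assay: SupT1 cells (1 × 10⁵/mL) were infected with VSV-G-pseudotyped HIV-1(NL4-3), and compounds were added afterward, with final DMSO held at 1% (v/v). After 48 h the cells were lysed and firefly luciferase activity was measured. Quintuplicate; inhibition at one fixed concentration and EC50.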

[3] = target: Human immunodeficiency virus type 1 reverse transcriptase (Human immunodeficiency virus 1, UniProt Q72547); assay: Inhibition of wild type HIV-1 NL4-3 reverse transcriptase using random mRNA as template and GADPH as primer measured at 42 degreeC for 5 mins, 95 degreeC for 10sec and 60 degreeC for 60 sec by qRT-PCR analysis
[4] = target: Human immunodeficiency virus type 1 protease (Human immunodeficiency virus 1, UniProt Q72874); assay: Inhibition of wild type HIV1 protease expressed in Escherichia coli using Arg-Glu (EDANS)-Ser-Gln-Asn-Tyr-Pro-Ile-Val-Gln-Lys(DABCYL)-Arg as substrate preincubated for 20 to 30 mins followed by substrate addition and measured for 10 mins by FRET assay
How it was run: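 Recombinant HIV-1 PR was expressed in E. coli and purified. It was mixed with inhibitor (DMSO stock) for 20–30 min at room temperature before addition of the EDANS/DABCYL-labelled peptide. Buffer: 0.1 M sodium acetate, 1 M NaCl, 1 mM EDTA, 1 mM DTT, 2% DMSO, 1 mg/mL BSA, pH 4.7. Triplicate; mean of three independent experiments.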

[5] = test system: Human immunodeficiency virus 1; assay: Antiviral activity against HIV1 NL4-3 Env-deficient VSV-G pseudotyped virus infected in human SUP-T1 cells assessed as inhibition of late stage viral production when host cells were infected with compound pretreated viral particles measured after 48 hrs by luciferase assay; format: functional, organism-based; conditions: Human immunodeficiency virus 1, NL4-3, SUP-T1; how it was run: as §1
[6] = test system: Human immunodeficiency virus 1; assay: Antiviral activity against HIV1 NL4-3 VSV-G pseudotyped virus infected in human SUP-T1 cells assessed as inhibition of early stage viral production measured after 48 hrs by luciferase assay; format: functional, organism-based; conditions: Human immunodeficiency virus 1, NL4-3, SUP-T1, 48 h; how it was run: as §2
[7] = Ratio of antiviral activity against HIV1 NL4-3 Env-deficient VSV-G pseudotyped virus infected in human SUP-T1 cells assessed as inhibition of late stage viral production when host cells were infected with compound pretreated viral particles to antiviral activity against HIV1 NL4-3 VSV-G pseudotyped virus infected in human SUP-T1 cells assessed as inhibition of early stage viral production; format: functional, Human immunodeficiency virus 1
How it was run: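 Ratio taken from single-round VSV-G pseudotyped HIV-1(NL4-3) luciferase assays in SupT1 cells (quintuplicate). It is late-stage inhibition (compound given to producer 293T cells after transfection) divided by early-stage inhibition (compound added after SupT1 infection), or the reverse.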

CC(C)CN(C[C@@H](O)[C@H](Cc1ccccc1)NC(=O)O[C@H]1CO[C@H]2OCC[C@H]21)S(=O)(=O)c1ccc(N)cc1
inhibition at 10 µM [1]: 99%
inhibition at 10 µM [2]: 2%

COc1ccc(S(=O)(=O)N(CC(C)C)C[C@@H](O)[C@H](Cc2ccccc2)NC(=O)/C=C/c2ccc(O)c(OC)c2)cc1
IC50 [3]: 146 nM
IC50 [4]: 2.93 nM

COc1cc(CCC(=O)N[C@@H](Cc2ccccc2)[C@H](O)CN(CC(C)C)S(=O)(=O)c2ccc(N)cc2)ccc1O
IC50 [3]: 31.5 nM
IC50 [4]: 0.58 nM

COc1cc(CCC(=O)N[C@@H](Cc2ccccc2)[C@H](O)CN(CC(C)C)S(=O)(=O)c2ccc(N)cc2)c(OC)cc1O
IC50 [3]: 113 nM
IC50 [4]: 68.9 nM

CCCN(C[C@@H](O)[C@H](Cc1ccccc1)NC(=O)CCc1cc(OC)c(O)cc1OC)S(=O)(=O)c1ccc(OC)cc1
IC50 [3]: 6.5 nM
IC50 [4]: 86.4 nM

COc1ccc(S(=O)(=O)N(C[C@@H](O)[C@H](Cc2ccccc2)NC(=O)/C=C/c2ccc(O)c(OC)c2)C2CC2)cc1
IC50 [3]: 43.5 nM
IC50 [4]: 97.6 nM

COc1cc(/C=C/C(=O)N[C@@H](Cc2ccccc2)[C@H](O)CN(CC(C)C)S(=O)(=O)c2ccc(SC)cc2)ccc1O
IC50 [3]: 99.5 nM
IC50 [4]: 15.8 nM

COc1ccc(S(=O)(=O)N(CC(C)C)C[C@@H](O)[C@H](Cc2ccccc2)NC(=O)/C=C/c2ccc(O)c(O)c2)cn1
IC50 [3]: 35.5 nM
IC50 [4]: 2.86 nM

COc1ccc(S(=O)(=O)N(C[C@@H](O)[C@H](Cc2ccccc2)NC(=O)CCc2cc(OC)c(O)cc2OC)C2CC2)cc1
IC50 [3]: 9 nM
IC50 [4]: 161 nM

COc1cc(/C=C/C(=O)N[C@@H](Cc2ccccc2)[C@H](O)CN(CC(C)C)S(=O)(=O)c2ccc(N)cc2)ccc1O
IC50 [3]: 43.5 nM
IC50 [4]: 3.09 nM

COc1ccc(S(=O)(=O)N(C[C@@H](O)[C@H](Cc2ccccc2)NC(=O)CCc2cc(OC)c(O)cc2OC)C(C)C)cc1
IC50 [3]: 299 nM
IC50 [4]: 70.1 nM

CC(C)CN(C[C@@H](O)[C@H](Cc1ccccc1)NC(=O)/C=C/c1ccc(O)c(O)c1)S(=O)(=O)c1ccc(N)cc1
IC50 [3]: 7.5 nM
IC50 [4]: 0.2 nM

COc1ccc(S(=O)(=O)N(CC(C)C)C[C@@H](O)[C@H](Cc2ccccc2)NC(=O)/C=C/c2cc(OC)c(O)c(OC)c2)cn1
IC50 [3]: 11.5 nM
IC50 [4]: 69.5 nM

COc1ccc(S(=O)(=O)N(CC(C)C)C[C@@H](O)[C@H](Cc2ccccc2)NC(=O)CCc2ccc(O)c(OC)c2)cn1
IC50 [3]: 241 nM
IC50 [4]: 0.16 nM

COc1ccc(S(=O)(=O)N(C[C@@H](O)[C@H](Cc2ccccc2)NC(=O)CCc2ccc(O)c(O)c2)C2CC2)cc1
IC50 [3]: 45.5 nM
IC50 [4]: 4.04 nM

COc1ccc(S(=O)(=O)N(C[C@@H](O)[C@H](Cc2ccccc2)NC(=O)/C=C/c2ccc(O)c(OC)c2)C(C)C)cc1
IC50 [3]: 87.5 nM
IC50 [4]: 98.8 nM

COc1ccc(S(=O)(=O)N(C[C@@H](O)[C@H](Cc2ccccc2)NC(=O)CCc2ccc(O)c(O)c2)C(C)C)cc1
IC50 [3]: 20.5 nM
IC50 [4]: 1.47 nM

COc1ccc(S(=O)(=O)N(C[C@@H](O)[C@H](Cc2ccccc2)NC(=O)/C=C/c2cc(OC)c(O)c(OC)c2)C(C)C)cc1
IC50 [3]: 199 nM
IC50 [4]: 527 nM

COc1ccc(S(=O)(=O)N(C[C@@H](O)[C@H](Cc2ccccc2)NC(=O)/C=C/c2ccc(O)c(O)c2)C(C)C)cc1
IC50 [3]: 53.5 nM
IC50 [4]: 54 nM

CCCN(C[C@@H](O)[C@H](Cc1ccccc1)NC(=O)CCc1ccc(O)c(O)c1)S(=O)(=O)c1ccc(OC)cc1
IC50 [3]: 7.5 nM
IC50 [4]: 0.54 nM

COc1cc(CCC(=O)N[C@@H](Cc2ccccc2)[C@H](O)CN(CC(C)C)S(=O)(=O)c2ccc(SC)cc2)c(OC)cc1O
IC50 [3]: 60.7 nM
IC50 [4]: 89.8 nM

COc1ccc(S(=O)(=O)N(CC(C)C)C[C@@H](O)[C@H](Cc2ccccc2)NC(=O)CCc2cc(OC)c(O)cc2OC)cc1
IC50 [3]: 73 nM
IC50 [4]: 104 nM

COc1cc(CCC(=O)N[C@@H](Cc2ccccc2)[C@H](O)CN(CC(C)C)S(=O)(=O)c2ccc(SC)cc2)ccc1O
IC50 [3]: 3.5 nM
IC50 [4]: 7.73 nM

COc1cc(/C=C/C(=O)N[C@@H](Cc2ccccc2)[C@H](O)CN(CC(C)C)S(=O)(=O)c2ccc(SC)cc2)cc(OC)c1O
IC50 [3]: 51.5 nM
IC50 [4]: 65.1 nM

COc1ccc(S(=O)(=O)N(C[C@@H](O)[C@H](Cc2ccccc2)NC(=O)CCc2ccc(O)c(OC)c2)C2CC2)cc1
IC50 [3]: 285 nM
IC50 [4]: 32.5 nM

COc1ccc(S(=O)(=O)N(CC(C)C)C[C@@H](O)[C@H](Cc2ccccc2)NC(=O)CCc2ccc(O)c(O)c2)cn1
IC50 [3]: 2.5 nM
IC50 [4]: 0.081 nM

CSc1ccc(S(=O)(=O)N(CC(C)C)C[C@@H](O)[C@H](Cc2ccccc2)NC(=O)/C=C/c2ccc(O)c(O)c2)cc1
IC50 [3]: 21.5 nM
IC50 [4]: 16.2 nM

COc1ccc(S(=O)(=O)N(CC(C)C)C[C@@H](O)[C@H](Cc2ccccc2)NC(=O)/C=C/c2cc(OC)c(O)c(OC)c2)cc1
IC50 [3]: 125 nM
IC50 [4]: 13.1 nM

COc1ccc(S(=O)(=O)N(CC(C)C)C[C@@H](O)[C@H](Cc2ccccc2)NC(=O)/C=C/c2ccc(O)c(O)c2)cc1
IC50 [3]: 40.8 nM
IC50 [4]: 0.16 nM

CCCN(C[C@@H](O)[C@H](Cc1ccccc1)NC(=O)CCc1ccc(O)c(OC)c1)S(=O)(=O)c1ccc(OC)cc1
IC50 [3]: 234 nM
IC50 [4]: 1.7 nM

COc1ccc(S(=O)(=O)N(C[C@@H](O)[C@H](Cc2ccccc2)NC(=O)CCc2ccc(O)c(OC)c2)C(C)C)cc1
IC50 [3]: 40.5 nM
IC50 [4]: 9.56 nM

CSc1ccc(S(=O)(=O)N(CC(C)C)C[C@@H](O)[C@H](Cc2ccccc2)NC(=O)CCc2ccc(O)c(O)c2)cc1
EC50 [5]: 2310 nM
IC50 [3]: 0.43 nM
IC50 [4]: 2.02 nM
inhibition at 10 µM [1]: 97%
EC50 [6]: 8320 nM
inhibition at 10 µM [2]: 68%
Ratio [7]: 1.43

COc1ccc(S(=O)(=O)N(CC(C)C)C[C@@H](O)[C@H](Cc2ccccc2)NC(=O)CCc2cc(OC)c(O)cc2OC)cn1
IC50 [3]: 2.97 nM
IC50 [4]: 42.2 nM

COc1ccc(S(=O)(=O)N(C[C@@H](O)[C@H](Cc2ccccc2)NC(=O)/C=C/c2ccc(O)c(O)c2)C2CC2)cc1
IC50 [3]: 31.5 nM
IC50 [4]: 19.5 nM

COc1ccc(S(=O)(=O)N(CC(C)C)C[C@@H](O)[C@H](Cc2ccccc2)NC(=O)/C=C/c2ccc(O)c(OC)c2)cn1
IC50 [3]: 124 nM
IC50 [4]: 2.42 nM

CC(C)CN(C[C@@H](O)[C@H](Cc1ccccc1)NC(=O)CCc1ccc(O)c(O)c1)S(=O)(=O)c1ccc(N)cc1
IC50 [3]: 9.5 nM
IC50 [4]: 0.56 nM

COc1cc(/C=C/C(=O)N[C@@H](Cc2ccccc2)[C@H](O)CN(CC(C)C)S(=O)(=O)c2ccc(N)cc2)cc(OC)c1O
EC50 [5]: 37400 nM
IC50 [3]: 1.5 nM
IC50 [4]: 144 nM
inhibition at 10 µM [1]: 30%
EC50 [6]: 68000 nM
inhibition at 10 µM [2]: 14%
Ratio [7]: 2.14

COc1ccc(S(=O)(=O)N(C[C@@H](O)[C@H](Cc2ccccc2)NC(=O)/C=C/c2cc(OC)c(O)c(OC)c2)C2CC2)cc1
IC50 [3]: 33.5 nM
IC50 [4]: 294 nM

CCCN(C[C@@H](O)[C@H](Cc1ccccc1)NC(=O)/C=C/c1cc(OC)c(O)c(OC)c1)S(=O)(=O)c1ccc(OC)cc1
IC50 [3]: 90.5 nM
IC50 [4]: 36.7 nM

COc1ccc(S(=O)(=O)N(CC(C)C)C[C@@H](O)[C@H](Cc2ccccc2)NC(=O)CCc2ccc(O)c(OC)c2)cc1
IC50 [3]: 206 nM
IC50 [4]: 1.1 nM

CCCN(C[C@@H](O)[C@H](Cc1ccccc1)NC(=O)/C=C/c1ccc(O)c(OC)c1)S(=O)(=O)c1ccc(OC)cc1
IC50 [3]: 106 nM
IC50 [4]: 24.1 nM

COc1ccc(S(=O)(=O)N(CC(C)C)C[C@@H](O)[C@H](Cc2ccccc2)NC(=O)CCc2ccc(O)c(O)c2)cc1
IC50 [3]: 3.5 nM
IC50 [4]: 0.39 nM

CCCN(C[C@@H](O)[C@H](Cc1ccccc1)NC(=O)/C=C/c1ccc(O)c(O)c1)S(=O)(=O)c1ccc(OC)cc1
IC50 [3]: 53.5 nM
IC50 [4]: 2.55 nM

O=C1Nc2ccc(Cl)cc2[C@@](C#CC2CC2)(C(F)(F)F)O1 [EFAVIRENZ]
inhibition at 10 µM [1]: 15%
inhibition at 10 µM [2]: 85%
